The record followed here is ChEMBL document CHEMBL4364290, “Light-controlled inhibition of BRAFV600E kinase” (Eur J Med Chem, 2019).

SMILES strings stand for the structures. Calls of active or inactive are those of the source. No cut-off for these calls is given here.

Data set [1] in a line: Drug isomerization in DMSO-d6 irradiated at 365 nm assessed as cis isomer level at PSS at 2 mg/ml measured after 45 mins under room temperature by 1H and 19F-NMR spectroscopic analysis.
Data set [2] in a line: Drug isomerization in DMSO-d6 irradiated at 365 nm assessed as cis isomer level at PSS at 2 mg/ml measured after 90 mins under room temperature by 1H and 19F-NMR spectroscopic analysis.
The target in data set [3] is Serine/threonine-protein kinase B-raf (Homo sapiens, UniProt P15056, V600E). Put plainly: Inhibition of human recombinant N-terminal GST/His6-tagged BRAF V600E mutant (Q417 to H766 residues) expressed in Sf9 insect cells using MEK1 as substrate measured after 1 hr using preheated compound at 60 degC for 30 mins by Western blot analysis.
In data set [4] the test system is A-375. Put plainly: Dark toxicity against human A375 cells harboring BRAF V600E mutant assessed as reduction in cell viability at 10 uM incubated for 24 hrs using preheated compound at 60 degC for 60 mins by MTS assay. The class given is cell-based. The conditions noted are these: a-375, 24 h, in the assay text read “30 mins” for “60 mins”. In a few lines: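 A375 melanoma cells (BRAF V600E) exposed 24 h to 10 µM compound, thermally adapted or 365 nm-irradiated, versus DMSO control; viability by MTS assay.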

Data set [5] is described as follows: Drug isomerization in bovine plasma assessed as cis-isomer formation at 10 uM irradiated with 365 nm light by LCMS analysis. The class given is ADME, cell-free, Bos taurus. As to conditions: cattle.
The nature of data set [6]: Drug isomerization in bovine plasma at 10 uM measured after 20 hrs at 37 degC by LCMS analysis. The class given is ADME, cell-free, Bos taurus. The conditions noted are these: cattle.
Data set [7] can be described thus: Stability of thermally adapted compound in bovine plasma at 10 uM after 1 hr at 37 degC by LCMS analysis. As to conditions: cattle. The class given is ADME, cell-free, Bos taurus.
The nature of data set [8]: Stability in bovine plasma irradiated with white light at 10 uM by LCMS analysis. The conditions noted are these: cattle. The class given is ADME, cell-free, Bos taurus.
Data set [9] is described as follows: Drug isomerization in DMSO-d6 assessed as cis isomer level at PSS at 2 mg/ml irradiated at 365 nm light measured immediately by 1H-NMR spectroscopic analysis.
Data set [10] concerns Serine/threonine-protein kinase B-raf (Homo sapiens), P15056 [V600E]. As to the kind of experiment: Inhibition of BRAF V600E mutant in human SK-MEL-28 using peptide as substrate using preheated compound at 60 degC for 30 mins measured under dark condition by STK-Pamchip array-based method. The class given is cell-based. The method, boiled down: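 SK-Mel-28 cell lysates treated with DMSO control or inhibitor, either dark (thermally adapted) or irradiated with 365 nm light; kinase activity profiled on PamGene STK peptide chips.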

The test system is the same in data set [11]. As to the kind of experiment: Reversible inhibition of human recombinant N-terminal GST/His6-tagged BRAF V600E mutant (Q417 to H766 residues) expressed in Sf9 insect cells using MEK1 as substrate at 1 uM pre-irradiated with 365 nm light for 45 mins followed by thermal activation at 60 degC for 30 mins and subsequent light irradiation at 365 nm for 45 mins by Western blot analysis. Background: A western blot detects proteins with antibodies after separation by electrophoresis.

Data set [12] is described as follows: Absorption property of the compound in DMSO assessed as maximum absorption wavelength. The class given is physicochemical. In a few lines: (§1)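 λmax of the trans isomer recorded in DMSO and in BRAF assay buffer.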
Data set [13] can be described thus: Absorption property of the compound in pH 7.5 tris HCl buffer assessed as maximum absorption wavelength. The class given is physicochemical. In a few lines:
as §1

A short description of data set [14]: Stability of the compound in DMSO-D6 at 2 mg/ml by 1H-19F NMR analysis. The class given is physicochemical. As to conditions: read-out: Stability.

Sequence of Serine/threonine-protein kinase B-raf (Homo sapiens), P15056 [V600E] (P15056 whole entry V600E): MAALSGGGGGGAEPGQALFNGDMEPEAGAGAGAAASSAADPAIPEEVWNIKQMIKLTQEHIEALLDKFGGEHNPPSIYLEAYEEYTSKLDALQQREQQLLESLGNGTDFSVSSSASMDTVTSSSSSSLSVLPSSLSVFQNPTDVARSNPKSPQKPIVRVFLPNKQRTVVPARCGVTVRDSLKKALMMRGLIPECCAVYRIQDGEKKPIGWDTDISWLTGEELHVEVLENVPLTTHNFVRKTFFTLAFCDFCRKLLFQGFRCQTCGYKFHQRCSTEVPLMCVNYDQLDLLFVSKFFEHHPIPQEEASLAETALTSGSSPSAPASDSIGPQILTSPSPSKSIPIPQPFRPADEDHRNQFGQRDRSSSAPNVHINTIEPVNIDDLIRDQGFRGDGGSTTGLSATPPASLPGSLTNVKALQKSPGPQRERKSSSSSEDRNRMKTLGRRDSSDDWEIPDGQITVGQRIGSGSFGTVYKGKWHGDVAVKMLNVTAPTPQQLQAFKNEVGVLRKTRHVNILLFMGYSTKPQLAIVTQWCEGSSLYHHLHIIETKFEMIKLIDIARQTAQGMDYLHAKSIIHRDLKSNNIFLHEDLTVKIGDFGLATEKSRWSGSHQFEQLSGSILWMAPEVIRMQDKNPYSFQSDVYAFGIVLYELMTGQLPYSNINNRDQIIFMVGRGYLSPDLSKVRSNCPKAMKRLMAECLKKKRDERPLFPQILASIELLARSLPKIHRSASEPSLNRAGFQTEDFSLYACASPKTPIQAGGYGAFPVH
Sequence of Serine/threonine-protein kinase B-raf (P15056 2-766 V600E limits assumed): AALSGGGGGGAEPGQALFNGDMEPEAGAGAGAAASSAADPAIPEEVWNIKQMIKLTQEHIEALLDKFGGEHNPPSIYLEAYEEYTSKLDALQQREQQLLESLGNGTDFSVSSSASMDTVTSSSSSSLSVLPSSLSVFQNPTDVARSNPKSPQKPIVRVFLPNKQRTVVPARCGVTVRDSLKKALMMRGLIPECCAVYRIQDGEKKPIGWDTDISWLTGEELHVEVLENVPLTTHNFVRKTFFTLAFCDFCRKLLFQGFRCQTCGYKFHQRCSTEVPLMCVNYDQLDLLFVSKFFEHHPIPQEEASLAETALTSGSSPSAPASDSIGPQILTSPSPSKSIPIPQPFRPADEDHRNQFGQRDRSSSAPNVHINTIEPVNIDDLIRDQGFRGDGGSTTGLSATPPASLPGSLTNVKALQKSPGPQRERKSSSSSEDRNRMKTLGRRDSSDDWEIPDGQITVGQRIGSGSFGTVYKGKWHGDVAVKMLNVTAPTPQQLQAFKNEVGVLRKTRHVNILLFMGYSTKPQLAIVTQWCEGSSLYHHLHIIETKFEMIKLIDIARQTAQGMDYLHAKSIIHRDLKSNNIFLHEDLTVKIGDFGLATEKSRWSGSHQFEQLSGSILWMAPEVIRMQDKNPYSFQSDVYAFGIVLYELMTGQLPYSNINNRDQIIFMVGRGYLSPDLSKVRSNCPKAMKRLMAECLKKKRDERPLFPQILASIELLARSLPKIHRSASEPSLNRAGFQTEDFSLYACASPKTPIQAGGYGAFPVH

As usually defined, the IC50 is the concentration that inhibits the measured activity by half. For the molecule `COc1n[nH]c2ncc(NC(=O)c3c(F)ccc(/N=N/c4ccccc4)c3F)cc12`, the Drug metabolism in data set [1] was 46%; in [2], 55%; in data set [6] it was “Metabolite_Detected”; in [9], 37%. In addition, the 50% inhibitory concentration (IC50) in [3] came out at 1680 nM. For the same molecule, the Activity entry in [4] is “Non-Toxic”; in data set [12], 332 nm; in [13], 328 nm. Also, the Stability entry in data set [5], in data set [7] and in data set [8] was “Unstable” each time. Also, the inhibition entry in data set [10] and in data set [11] was “Active” in each case. The remaining at 2 mg/ml in [14] is greater than 95%.
